GASC1 inh = inhibitors of human demethylase GASC-1 KDM4C; Q9H3R0; GST-KDM4C 2-372, H3K9me3 peptide, LANCE TR-FRET; inhibition, % at 12.5 µM; hit rate 0.15% among 96,000;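 active means mean replicate inhibition above about 25%, with at least 55% of replicates also reaching it, limit read from the data, passing the limit was not always enough; inconclusive means only one of those two conditions met; inactive means neither condition met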
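Material: GST-tagged GASC-1 (JMJD2C) catalytic fragment, aa 2-372. Input: enzyme final amount 10 nM. Medium: HEPES buffer, pH 7.5, plus ascorbate. Reagent: H3K9me3 peptide substrate, Fe(II), 2-oxoglutarate. Doses: single dose. Times: reaction 30 min RT, detection step 1 h RT. Measured by: LANCE TR-FRET. Evaluation: Fall in 671/618 emission ratio as inhibition.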
T cruzi growth-1 = T. cruzi proliferation inhibition. inhibition, % at 8.34 µM. AID 624255. T. cruzi beta-gal in NIH3T3, GalScreen luminescence, 90 h. hit rate 5.9% among 77,000;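 active means mean inhibition above about 93%, with at least 55% of replicates each passing it, limit read from the data, passing the limit was not always enough; inconclusive means only one of those two conditions holds; inactive means neither condition holds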
Pf Dd2 inh = P. falciparum Dd2 growth inhibition; hit rate 2.3% among 94,000; activity change, % at 10 µM; SYBR Green, 72 h; stronger effect = lower value; in the data active means activity change below about -80%; inconclusive means no clear call, values can overlap the other calls
IDH1 R132H inh = IDH1 R132H (human) inhibition; inhibition, % at 10 µM; AID 624101; hit rate 0.18% among 70,000; O75874; IDH1 R132H reductase, diaphorase/resazurin fluorescence, 60 min; in the data active means inhibition above about 34%; inconclusive means no clear call, values can overlap the other calls; inactive means below about 11%;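 further: 0% = DMSO and 100% = no enzyme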
Target sequence (O75874 whole entry R132H): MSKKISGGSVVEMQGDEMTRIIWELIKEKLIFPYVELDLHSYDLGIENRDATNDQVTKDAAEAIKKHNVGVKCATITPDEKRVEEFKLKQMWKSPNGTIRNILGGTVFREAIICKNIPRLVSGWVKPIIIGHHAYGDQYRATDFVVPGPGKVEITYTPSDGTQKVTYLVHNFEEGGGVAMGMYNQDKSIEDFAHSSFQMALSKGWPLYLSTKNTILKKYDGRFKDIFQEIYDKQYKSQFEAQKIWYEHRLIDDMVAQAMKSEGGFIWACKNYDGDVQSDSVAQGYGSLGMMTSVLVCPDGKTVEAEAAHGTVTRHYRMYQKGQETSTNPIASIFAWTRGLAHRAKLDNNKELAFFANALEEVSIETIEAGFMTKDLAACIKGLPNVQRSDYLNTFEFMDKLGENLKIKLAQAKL
T cruzi growth-2 = blocks T. cruzi growth in NIH3T3 host cells. shares compounds with T cruzi growth-1. T. cruzi beta-gal in NIH3T3, GalScreen luminescence, 90 h. inhibition, % at 8.35 µM. hit rate 72% among 5,600;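 active means mean replicate inhibition above about 95% and at least 55% of replicates individually reaching it, limit read from the data; inconclusive means only one of the two criteria is met; inactive means neither criterion is met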
T cruzi growth-3 = blocks T. cruzi growth in NIH3T3 host cells; shares compounds with T cruzi growth-1; T. cruzi beta-gal in NIH3T3, GalScreen luminescence, 90 h; inhibition, % at 2.09 µM; hit rate 21% among 5,600; AID 651740;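 active means mean inhibition above about 95%, with at least 55% of replicates also reaching it, limit read from the data; inconclusive means meets just one of the two conditions; inactive means meets neither condition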;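 further: plate controls were neutral control median for no effect and positive control median for full effect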
3T3 cytotox = NIH/3T3 (mouse) viability loss; shares compounds with T cruzi growth-1; cytotoxicity (signal decrease), % at 8.35 µM; NIH/3T3 viability, CellTiter-Glo ATP luminescence, 90 h; hit rate 14% among 5,600;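 active means mean signal decrease across replicates above about 35% based on untreated-well scatter, with enough replicates individually passing, limit read from the data; inconclusive means no rule stated though some were filed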;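 further: 0% = median of neutral control wells and 100% = median of positive control wells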
NIH3T3 tox 2 = kills mouse NIH/3T3 fibroblasts; inhibition, % at 24.9 µM; hit rate 56% among 5,600; AID 651744; NIH/3T3 viability, CellTiter-Glo ATP luminescence, 90 h; shares compounds with T cruzi growth-1;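 active means mean loss of cell viability signal at or above a set limit, and enough replicates individually reaching it; inconclusive means meets only the mean limit or only the replicate share; inactive means meets neither condition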;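 further: 0% = median of neutral control wells and 100% = median of positive control wells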
Starred values were filed as active, the others as inactive; ? = inconclusive; . = no result shown. Most compounds without a hit are left out; they make up all but 5.8% or so of the library.

SMILES	GASC1 inh	T cruzi growth-1	Pf Dd2 inh	IDH1 R132H inh	T cruzi growth-2	T cruzi growth-3	3T3 cytotox	NIH3T3 tox 2
O=C(c1ccccc1F)N1CC[C@@H]2[C@@H](CO)Nc3ccc(C#Cc4ccccc4)cc3[C@@H]21	-5	?	-35	.	109*	86	9	104*
CN(C)c1ccc(NC(=O)CSc2nc3ccccc3c(=O)n2-c2ccc(Cl)cc2)cc1	.	.	.	0	.	.	.	.
COc1ccc(NC(=O)N(C)C[C@@H]2Oc3cc(-c4ccc(C)cc4)ccc3S(=O)(=O)N([C@H](C)CO)C[C@H]2C)cc1	0	108*	-89*	0	105*	49	10	26*
C[C@H]1CN([C@@H](C)CO)S(=O)(=O)c2ccc(/C=C/c3ccccc3)cc2O[C@@H]1CN(C)C	-3	95	-31	-3	.	.	.	.
COc1ccccc1CN1[C@H](CO)[C@@H]2c3ccccc3N(C(=O)C3CC3)C[C@@H]21	2	55	-7	.	.	.	.	.
Cc1ccc(S(=O)(=O)N(C)C[C@@H]2OCCCC[C@@H](C)Oc3ccc(NC(=O)Nc4ccccc4)cc3C(=O)N([C@@H](C)CO)C[C@H]2C)cc1	5	46	-67	.	.	.	.	.
C[C@@H]1CN([C@@H](C)CO)S(=O)(=O)c2ccc(/C=C/c3ccccc3)cc2O[C@@H]1CN(C)Cc1ccccc1	-1	100*	-7	0	97*	110*	17	81*
C[C@@H]1CCCCO[C@H](CN(C)C(=O)Nc2ccc(C(F)(F)F)cc2)[C@H](C)CN([C@@H](C)CO)C(=O)c2cc(NC(=O)Nc3ccc(F)cc3)ccc2O1	2	111*	-76	.	106*	118*	-8	13
COCC#Cc1ccc([C@@H]2[C@@H](CO)N3CCCCN(C(=O)CN(C)C)C[C@H]23)cc1	-1	106*	15	.	76	-17	-6	2
N#C[C@@H]1[C@@H](c2ccc(-c3ccccc3F)cc2)[C@H](CO)N1C(=O)Cc1ccccc1	0	63	9	.	.	.	.	.
C[C@@H]1CN([C@H](C)CO)S(=O)(=O)c2ccc(-c3ccncc3)cc2O[C@H]1CN(C)C(=O)c1ccc2c(c1)OCO2	2	105*	-62	0	101*	91	29	44*
C[C@@H]1CN([C@@H](C)CO)S(=O)(=O)c2ccc(-c3ccccc3)cc2O[C@@H]1CN(C)C(=O)C1CCCCC1	-1	97*	-6	.	103*	82	26	80*
CC(=O)c1ccc(NC(=O)CSc2nncn2C)cc1	.	.	.	0	.	.	.	.
O=C(C[C@H]1CC[C@H]2[C@@H](COC[C@@H](O)CN2C(=O)c2ccccc2)O1)NC1Cc2ccccc2C1	0	-45	8	.	.	.	.	.
C[C@@H]1CN([C@H](C)CO)S(=O)(=O)c2ccc(C#Cc3ccccn3)cc2O[C@H]1CN(C)Cc1ccc(F)cc1	-12	127*	-29	0	104*	91	29	93*
COc1ccccc1C#Cc1ccc([C@@H]2[C@@H](C#N)N(C(=O)C3CCCC3)[C@@H]2CO)cc1	-7	.	-63	.	.	.	.	.
COc1ccc(NC(=O)N(C)C[C@@H]2OCCCC[C@@H](C)Oc3ccc(NC(=O)Nc4ccc(C(F)(F)F)cc4)cc3C(=O)N([C@H](C)CO)C[C@@H]2C)cc1	0	65	41	0	.	.	.	.
COc1ccccc1C#Cc1ccc([C@H]2[C@H]3CN(C(=O)C4CC4)CCCCN3[C@H]2CO)cc1	.	101*	-21	.	100*	57	30	48*
